Test results from ChEMBL document CHEMBL1687778, “Genetic determinants involved in the susceptibility of Pseudomonas aeruginosa to beta-lactam antibiotics” (2010).
Values after ≈ are worked out from the molar mass of the structure shown.

Assays:
Type in all cases: functional
Pseudomonas aeruginosa [1] = assay: Antimicrobial activity against Pseudomonas aeruginosa PA14 PA3520 harboring mutation in putative periplasmic metal-binding protein by Etest method
How it was run: (§1)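 Etest MIC. Overnight LB cultures at 37°C were diluted in sterile 0.85% NaCl to about 1 × 10^7 CFU/ml. 100 µl was spread on Mueller-Hinton agar, one strip was placed per plate, and plates were incubated at 37°C for 18 h. Equal cell numbers were seeded per plate, and results were verified in triplicate. PA14 wild type was included in each set as a susceptibility control.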

Pseudomonas aeruginosa [2] = assay: Antimicrobial activity against Pseudomonas aeruginosa PA14 PA0770 harboring rnc mutant gene by Etest method
How it was run: (§2)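 Overnight LB cultures (37°C) diluted in sterile 0.85% NaCl to about 1 × 10^7 CFU/ml. 100 µl spread on Mueller-Hinton agar, one Etest strip per plate, 18 h at 37°C. Ceftazidime, imipenem and meropenem tested. Wild-type PA14 plate included in each set. Each mutant verified in triplicate.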

Pseudomonas aeruginosa [3] = assay: Antimicrobial activity against Pseudomonas aeruginosa PA14 PA3667 harboring mutation in putative cysteine sulfinate desulfinase by Etest method; how it was run: as §1
Pseudomonas aeruginosa [4] = assay: Antimicrobial activity against Pseudomonas aeruginosa PA14 PA14_07490/07510 harboring mutation in intergenic region by Etest method; how it was run: as §2
Pseudomonas aeruginosa [5] = assay: Antimicrobial activity against Pseudomonas aeruginosa PA14 PA2963 harboring mutation in putative aminodeoxychorismate lyase by Etest method; how it was run: as §2
Pseudomonas aeruginosa [6] = assay: Antimicrobial activity against Pseudomonas aeruginosa PA14 PA1011 harboring mutation in putative lipoprotein by Etest method; how it was run: as §2
Pseudomonas aeruginosa [7] = assay: Antimicrobial activity against Pseudomonas aeruginosa PA14 PA3721 harboring nalC mutant gene by Etest method; how it was run: as §1
Pseudomonas aeruginosa [8] = assay: Antimicrobial activity against Pseudomonas aeruginosa PA14 PA1483 harboring cycH mutant gene by Etest method; how it was run: as §2
Pseudomonas aeruginosa [9] = assay: Antimicrobial activity against Pseudomonas aeruginosa PA14 PA1195 harboring mutation in putative dimethylarginine dimethylaminohydrolase by Etest method; how it was run: as §2
Pseudomonas aeruginosa [10] = assay: Antimicrobial activity against Pseudomonas aeruginosa PA14 PA1553 harboring mutation in putative cytochrome c oxidase, cbb3 type, subunit II by Etest method; how it was run: as §2
Pseudomonas aeruginosa [11] = assay: Antimicrobial activity against Pseudomonas aeruginosa PA14 PA5003 harboring mutation in conserved hypothetical protein by Etest method; how it was run: as §1
Pseudomonas aeruginosa [12] = assay: Antimicrobial activity against Pseudomonas aeruginosa PA14 PA1348 harboring mutation in conserved hypothetical protein by Etest method; how it was run: as §2
Pseudomonas aeruginosa [13] = assay: Antimicrobial activity against Pseudomonas aeruginosa PA14 PA0401 harboring mutation in Noncatalytic dihydroorotase-like protein by Etest method; how it was run: as §2
Pseudomonas aeruginosa [14] = assay: Antimicrobial activity against Pseudomonas aeruginosa PA14 PA2128 harboring cupA1 mutant gene by Etest method; how it was run: as §2
Pseudomonas aeruginosa [15] = assay: Antimicrobial activity against Pseudomonas aeruginosa PA14 PA5366 harboring pstB mutant gene by Etest method; how it was run: as §1
Pseudomonas aeruginosa [16] = assay: Antimicrobial activity against wild type Pseudomonas aeruginosa PA14 by Etest method; how it was run: as §1
Pseudomonas aeruginosa [17] = assay: Antimicrobial activity against Pseudomonas aeruginosa PA14 PA5001 harboring mutation in conserved hypothetical protein by Etest method; how it was run: as §1
Pseudomonas aeruginosa [18] = assay: Antimicrobial activity against Pseudomonas aeruginosa PA14 PA4748 harboring tpiA mutant gene by Etest method; how it was run: as §1
Pseudomonas aeruginosa [19] = assay: Antimicrobial activity against Pseudomonas aeruginosa PA14 PA4946 harboring mutL mutant gene by Etest method; how it was run: as §1
Pseudomonas aeruginosa [20] = assay: Antimicrobial activity against Pseudomonas aeruginosa PA14 PA5002 harboring mutation in hypothetical protein by Etest method; how it was run: as §1
Pseudomonas aeruginosa [21] = assay: Antimicrobial activity against Pseudomonas aeruginosa PA14 PA5038 harboring aroB mutant gene by Etest method; how it was run: as §1
Pseudomonas aeruginosa [22] = assay: Antimicrobial activity against Pseudomonas aeruginosa PA14 PA5443 harboring uvrD mutant gene by Etest method; how it was run: as §1
Pseudomonas aeruginosa [23] = assay: Antimicrobial activity against Pseudomonas aeruginosa PA14 PA4550 harboring fimU mutant gene by Etest method; how it was run: as §1
Pseudomonas aeruginosa [24] = assay: Antimicrobial activity against Pseudomonas aeruginosa PA14 PA4269 harboring rpoC mutant gene by Etest method; how it was run: as §1
Pseudomonas aeruginosa [25] = assay: Antimicrobial activity against Pseudomonas aeruginosa PA14 PA2621 harboring clpS mutant gene by Etest method; how it was run: as §2
Pseudomonas aeruginosa [26] = assay: Antimicrobial activity against Pseudomonas aeruginosa PA14 PA14_23430 harboring mutation in putative heparinase by Etest method; how it was run: as §2
Pseudomonas aeruginosa [27] = assay: Antimicrobial activity against Pseudomonas aeruginosa PA14 PA3050 harboring pyrD mutant gene by Etest method; how it was run: as §2
Pseudomonas aeruginosa [28] = assay: Antimicrobial activity against Pseudomonas aeruginosa PA14 PA3978 harboring mutation in hypothetical protein by Etest method; how it was run: as §1
Pseudomonas aeruginosa [29] = assay: Antimicrobial activity against Pseudomonas aeruginosa PA14 PA3259 harboring mutation in conserved hypothetical protein by Etest method; how it was run: as §1
Pseudomonas aeruginosa [30] = assay: Antimicrobial activity against Pseudomonas aeruginosa PA14 PA0479 harboring mutation in putative transcriptional regulator, LysR family by Etest method; how it was run: as §2
Pseudomonas aeruginosa [31] = assay: Antimicrobial activity against Pseudomonas aeruginosa PA14 PA5288 harboring glnK mutant gene by Etest method; how it was run: as §1
Pseudomonas aeruginosa [32] = assay: Antimicrobial activity against Pseudomonas aeruginosa PA14 PA4005 harboring mutation in conserved hypothetical protein by Etest method; how it was run: as §1
Pseudomonas aeruginosa [33] = assay: Antimicrobial activity against Pseudomonas aeruginosa PA14 PA3620 harboring mutS mutant gene by Etest method; how it was run: as §1
Pseudomonas aeruginosa [34] = assay: Antimicrobial activity against Pseudomonas aeruginosa PA14 PA0420 harboring bioA mutant gene by Etest method; how it was run: as §2
Pseudomonas aeruginosa [35] = assay: Antimicrobial activity against Pseudomonas aeruginosa PA14 PA0766 harboring mucD mutant gene by Etest method; how it was run: as §2
Pseudomonas aeruginosa [36] = assay: Antimicrobial activity against Pseudomonas aeruginosa PA14 PA4459 harboring mutation in Conserved hypothetical protein by Etest method; how it was run: as §1
Pseudomonas aeruginosa [37] = assay: Antimicrobial activity against Pseudomonas aeruginosa PA14 PA14_15600 harboring mutation in conserved hypothetical protein by Etest method; how it was run: as §2
Pseudomonas aeruginosa [38] = assay: Antimicrobial activity against Pseudomonas aeruginosa PA14 PA2487 harboring mutation in hypothetical protein by Etest method; how it was run: as §2
Pseudomonas aeruginosa [39] = assay: Antimicrobial activity against Pseudomonas aeruginosa PA14 PA0958 harboring oprD mutant gene by Etest method; how it was run: as §2
Pseudomonas aeruginosa [40] = assay: Antimicrobial activity against Pseudomonas aeruginosa PA14 PA14_06490 harboring mutation in hypothetical protein by Etest method; how it was run: as §2
Pseudomonas aeruginosa [41] = assay: Antimicrobial activity against Pseudomonas aeruginosa PA14 PA14_59780 harboring rcsC mutant gene by Etest method; how it was run: as §2
Pseudomonas aeruginosa [42] = assay: Antimicrobial activity against Pseudomonas aeruginosa PA14 PA3433 harboring mutation in putative transcriptional regulator, LysR family by Etest method; how it was run: as §1
Pseudomonas aeruginosa [43] = assay: Antimicrobial activity against Pseudomonas aeruginosa PA14 PA3141 harboring wbpM mutant gene by Etest method; how it was run: as §2
Pseudomonas aeruginosa [44] = assay: Antimicrobial activity against Pseudomonas aeruginosa PA14 PA5192 harboring pckA mutant gene by Etest method; how it was run: as §1
Pseudomonas aeruginosa [45] = assay: Antimicrobial activity against Pseudomonas aeruginosa PA14 PA14_43090 harboring mutation in hypothetical protein by Etest method; how it was run: as §2
Pseudomonas aeruginosa [46] = assay: Antimicrobial activity against Pseudomonas aeruginosa PA14 PA4745 harboring nusA mutant gene by Etest method; how it was run: as §1
Pseudomonas aeruginosa [47] = assay: Antimicrobial activity against Pseudomonas aeruginosa PA14 PA0667 harboring mutation in putative metallopeptidase by Etest method; how it was run: as §2
Pseudomonas aeruginosa [48] = assay: Antimicrobial activity against Pseudomonas aeruginosa PA14 PA14_23420 harboring mutation in putative zinc-binding dehydrogenase by Etest method; how it was run: as §2

C[C@@H](O)[C@H]1C(=O)N2C(C(=O)O)=C(SCCNC=N)C[C@H]12 [IMIPENEM ANHYDROUS]
MIC (Pseudomonas aeruginosa [1]): 0.5 µg/mL (≈ 1.67 µM)
MIC (Pseudomonas aeruginosa [2]): 0.75 µg/mL (≈ 2.51 µM)
MIC (Pseudomonas aeruginosa [3]): 0.75 µg/mL (≈ 2.51 µM)
MIC (Pseudomonas aeruginosa [4]): 0.5 µg/mL (≈ 1.67 µM)
MIC (Pseudomonas aeruginosa [5]): 0.25 µg/mL (≈ 0.835 µM)
MIC (Pseudomonas aeruginosa [6]): 0.5 µg/mL (≈ 1.67 µM)
MIC (Pseudomonas aeruginosa [7]): 0.5 µg/mL (≈ 1.67 µM)
MIC (Pseudomonas aeruginosa [8]): 0.5 µg/mL (≈ 1.67 µM)
MIC (Pseudomonas aeruginosa [9]): 0.38 µg/mL (≈ 1.27 µM)
MIC (Pseudomonas aeruginosa [10]): 1 µg/mL (≈ 3.34 µM)
MIC (Pseudomonas aeruginosa [11]): 0.5 µg/mL (≈ 1.67 µM)
MIC (Pseudomonas aeruginosa [12]): 0.5 µg/mL (≈ 1.67 µM)
MIC (Pseudomonas aeruginosa [13]): 0.38 µg/mL (≈ 1.27 µM)
MIC (Pseudomonas aeruginosa [14]): 0.38 µg/mL (≈ 1.27 µM)
MIC (Pseudomonas aeruginosa [15]): 0.25 µg/mL (≈ 0.835 µM)
MIC (Pseudomonas aeruginosa [16]): 0.5 µg/mL (≈ 1.67 µM)
MIC (Pseudomonas aeruginosa [17]): 0.38 µg/mL (≈ 1.27 µM)
MIC (Pseudomonas aeruginosa [18]): 0.38 µg/mL (≈ 1.27 µM)
MIC (Pseudomonas aeruginosa [19]): 0.38 µg/mL (≈ 1.27 µM)
MIC (Pseudomonas aeruginosa [20]): 0.38 µg/mL (≈ 1.27 µM)
MIC (Pseudomonas aeruginosa [21]): 0.38 µg/mL (≈ 1.27 µM)
MIC (Pseudomonas aeruginosa [22]): 0.5 µg/mL (≈ 1.67 µM)
MIC (Pseudomonas aeruginosa [23]): 0.5 µg/mL (≈ 1.67 µM)
MIC (Pseudomonas aeruginosa [24]): 0.5 µg/mL (≈ 1.67 µM)
MIC (Pseudomonas aeruginosa [25]): 0.38 µg/mL (≈ 1.27 µM)
MIC (Pseudomonas aeruginosa [26]): 0.38 µg/mL (≈ 1.27 µM)
MIC (Pseudomonas aeruginosa [27]): 0.25 µg/mL (≈ 0.835 µM)
MIC (Pseudomonas aeruginosa [28]): 0.094 µg/mL (≈ 0.314 µM)
MIC (Pseudomonas aeruginosa [29]): 0.5 µg/mL (≈ 1.67 µM)
MIC (Pseudomonas aeruginosa [30]): 1 µg/mL (≈ 3.34 µM)
MIC (Pseudomonas aeruginosa [31]): 0.25 µg/mL (≈ 0.835 µM)
MIC (Pseudomonas aeruginosa [32]): 0.064 µg/mL (≈ 0.214 µM)
MIC (Pseudomonas aeruginosa [33]): 0.38 µg/mL (≈ 1.27 µM)
MIC (Pseudomonas aeruginosa [34]): 0.125 µg/mL (≈ 0.418 µM)
MIC (Pseudomonas aeruginosa [35]): 0.25 µg/mL (≈ 0.835 µM)
MIC (Pseudomonas aeruginosa [36]): 0.25 µg/mL (≈ 0.835 µM)
MIC (Pseudomonas aeruginosa [37]): 0.5 µg/mL (≈ 1.67 µM)
MIC (Pseudomonas aeruginosa [38]): 0.5 µg/mL (≈ 1.67 µM)
MIC (Pseudomonas aeruginosa [39]): 2 µg/mL (≈ 6.68 µM)
MIC (Pseudomonas aeruginosa [40]): 0.38 µg/mL (≈ 1.27 µM)
MIC (Pseudomonas aeruginosa [41]): 0.5 µg/mL (≈ 1.67 µM)
MIC (Pseudomonas aeruginosa [42]): 0.19 µg/mL (≈ 0.635 µM)
MIC (Pseudomonas aeruginosa [43]): 0.5 µg/mL (≈ 1.67 µM)
MIC (Pseudomonas aeruginosa [44]): 0.38 µg/mL (≈ 1.27 µM)
MIC (Pseudomonas aeruginosa [45]): 0.38 µg/mL (≈ 1.27 µM)
MIC (Pseudomonas aeruginosa [46]): 0.25 µg/mL (≈ 0.835 µM)
MIC (Pseudomonas aeruginosa [47]): 0.5 µg/mL (≈ 1.67 µM)
MIC (Pseudomonas aeruginosa [48]): 0.38 µg/mL (≈ 1.27 µM)
